Data set [1] concerns the target T1, Opioid receptors; mu/kappa/delta (Homo sapiens, UniProt P41145+P41143+P35372). Put plainly: Inhibition of Opioid receptors binding by inhibiting specific [3H]naloxone binding by 50% in the presence of 100 mM NaCl. It counts as protein assay, Cavia porcellus.
Data set [2] can be described thus: […] (pKa) value was evaluated. It counts as physicochemical. The gist of the method: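 pKa by potentiometric titration in distilled water at 24 °C. Compound dissolved at 5 to 7.5×10^-3 M and titrated with 0.1039 M NaOH, with pH change followed on a pH meter. Each compound run in triplicate.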
Data set [3] is filed under the species Mus musculus. Put plainly: Analgesic activity determined in the mouse hot plate test expressed as ED50; value ranges from 3.2-6.1. It counts as functional.
Data set [4] has as its target T1, Opioid receptors; mu/kappa/delta. Put plainly: Inhibition of Opioid receptors with [3H]naloxone binding in the absence of NaCl. It counts as protein assay, Cavia porcellus.
The species entered for data set [5] is Mus musculus. Put plainly: Analgesic activity determined in the mouse hot plate test expressed as ED50.
Data set [6] has as its system Rattus norvegicus. Put plainly: Serum citrate level when administered intraperitoneally at dose 12.5 mg/kg in 5 rats. It counts as functional, organism-based. The arrangement: dose 12.5 mg/kg. The gist of the method:
(§1)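 Male Sprague–Dawley rats (200–225 g), dosed ip. Blood centrifuged to obtain serum, and citrate measured by the Camp and Farmer procedure. Values reported as mg/mL with SE.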

The species entered for data set [7] is Mus musculus. Put plainly: Analgesic activity determined in the mouse hot plate test expressed as ED50; Range is 17.8-72.1. It counts as functional.
The species entered for data set [8] is Cavia porcellus. In words: Inhibitory Dose required to reduce electrically stimulated contractions by 50% in guinea pig ileum; I = Infinite. It counts as functional.
For data set [9], the species on record is Cavia porcellus. Put plainly: Agonist potency was evaluated in the guinea pig ileum. It counts as functional.
The species entered for data set [10] is Mus musculus. In words: Analgesic activity determined in the mouse hot plate test expressed as ED50; Range is 6.4-12.8. It counts as functional.
The subject of data set [11] is Rattus norvegicus. Put plainly: Serum citrate level when administered intraperitoneally at dose 45 mg/kg in 7 rats. It counts as functional, organism-based. Also noted: dose 45 mg/kg. The method, boiled down: as §1
For data set [12], the species on record is Mus musculus. Put plainly: Analgesic activity determined in the mouse hot plate test expressed as ED50; value ranges from 12.7-29.8. It counts as functional.
Data set [13] relates to Rattus norvegicus. In words: Serum citrate level when administered intraperitoneally at dose 40 mg/kg in 6 rats. It counts as functional, organism-based. The arrangement: dose 40 mg/kg. The method, boiled down:
as §1

For data set [14], the species on record is Mus musculus. Put plainly: Analgesic activity determined in the mouse hot plate test expressed as ED50; I = inactive at 40. It counts as functional, organism-based.
Data set [15] is filed under the species Cavia porcellus. Put plainly: (§2) Antagonist potency was evaluated in the mouse vas deferens relative to naloxone = 1. It counts as functional.
The species entered for data set [16] is Mus musculus. Put plainly: Analgesic activity determined in the mouse hot plate test expressed as ED50; IA means in active to 100. It counts as functional, organism-based.
For data set [17], the species on record is Mus musculus. Put plainly: Equilibrium dissociation constant (Ke) against response produced by normorphine in the mouse vas deferens. It counts as functional.
The species named for data set [18] is Cavia porcellus. In words: Inhibitory Dose required to reduce electrically stimulated contractions by 50% in guinea pig ileum. It counts as functional. As to conditions: read-out: ID50 (the source's name).
The species named for data set [19] is Mus musculus. In words: Analgesic activity determined in the mouse hot plate test expressed as ED50; Range is 6.3-14.8. It counts as functional.
For data set [20], the species on record is Mus musculus. Described as §2. It counts as functional.
The species named for data set [21] is Cavia porcellus. Put plainly: Agonist potency evaluated in the guinea pig ileum. It counts as functional.

Each structure is given as a SMILES string. Calls of active or inactive are those of the source. The rule behind the calls is not given here.

In the case of `CCOC(=O)C1(c2ccccc2)CCN(CC)CC1.Cl`, the figures for the IC50 in [1] and in data set [4] were 120 µM and 5 µM, respectively. Also, the pKa in [2] was 9.03. Further, in the data set filed under Mus musculus [3], the 50% effect level (ED50) was put at a dose of 4.4 mg/kg.
As for `CN1CC[C@]23c4c5ccc(O)c4O[C@H]2[C@@H](O)C=C[C@H]3[C@H]1C5` [MORPHINE], the ED50 in the data set filed under Mus musculus [5] was 1.2 mg/kg.
Turning to `O=C(O)CF`, in the data set with Rattus norvegicus [6], the Level was 132 mg/mL.
For `CCN1CC[C@]2(C)c3cc(O)ccc3CC1[C@@H]2C.CS(=O)(=O)O`, the IC50 in data set [1] turned out to be 0.2 µM; in data set [4], 0.18 µM. The compound further yielded a pKa in data set [2] of 9.42. It took a dose of 44.7 mg/kg to reach the 50% effect level in the data set filed under Mus musculus [7] (ED50).
For `CS(=O)(=O)O.C[C@H]1C2Cc3ccc(O)cc3[C@@]1(C)CCN2CCF`, the results for the IC50 in data set [1] and in data set [4] were 0.1 µM and 0.05 µM, respectively. Also, the pKa in data set [2] is 8.35. Also, the ID50 entry in the data set listed under Cavia porcellus [8] is “inactive”. Besides, the Agonist potency in the data set listed under Cavia porcellus [9] is 0. Also, in the data set listed under Mus musculus [10], the ED50 was 9.16 mg/kg. The Level with Rattus norvegicus [11] is 121 mg/mL.
Take `CCOC(=O)C1(c2ccccc2)CCN(CCF)CC1.Cl`: the IC50 in data set [1] stood at 64 µM; in data set [4], 20 µM. In addition, the pKa in [2] turned out to be 7.43. The compound also yielded an ED50 in the data set listed under Mus musculus [12] of 19.4 mg/kg. Moreover, the Level in the data set on Rattus norvegicus [13] came to 81 mg/mL.
As to `CS(=O)(=O)O.C[C@H]1C2Cc3ccc(O)cc3[C@@]1(C)CCN2CC(F)(F)F`, the figures for the IC50 in data set [1] and in [4] were 2.5 µM and 1.7 µM, respectively. This compound also registered a pKa in data set [2] of 4.56. Also, the ED50 entry in the data set filed under Mus musculus [14] was “inactive”. In the data set filed under Cavia porcellus [15], this compound displayed an Agonist potency of 0.
As for `CCOC(=O)C1(c2ccccc2)CCN(CC(F)F)CC1.Cl`, the figures for the IC50 in [1] and in data set [4] were 110 µM and 85 µM, respectively. The same compound gave a pKa in data set [2] of 5.23. In addition, in the data set filed under Mus musculus [16], the ED50 entry is “inactive”.
On to `CCOC(=O)C1(c2ccccc2)CCN(CC(F)(F)F)CC1.Cl`, for which the IC50 in [1] was found to be 60 µM; in [4] it was 10 µM. This compound also returned a pKa in [2] of 3.13. For the same compound, the ED50 entry in the data set filed under Mus musculus [16] is “inactive”.
In the case of `CS(=O)(=O)O.C[C@H]1C2Cc3ccc(O)cc3[C@@]1(C)CCN2CC(F)F`, the IC50 was 1.15 µM in [1], 0.453 µM in the data set listed under Cavia porcellus [18] and 1 µM in data set [4]. Besides, in [2], the pKa is 6.52. This compound also showed a Ke in the data set filed under Mus musculus [17] of 2930 nM. In the data set filed under Mus musculus [19], the ED50 was 9.7 mg/kg. For the same compound, in the data set listed under Mus musculus [20], the Antagonist potency stood at 0.001. This compound also showed an Agonist potency in the data set listed under Cavia porcellus [21] of 0.16.

For the origin of these results see ChEMBL document CHEMBL1121516, “Synthesis and biological activity of fluoroalkylamine derivatives of narcotic analgesics” (J Med Chem, 1980).
